{"source": "paper PMC8751737", "about": "(International journal of pharmaceutics, 2021)", "key": {"[1]": {"tested_on": "Calu-3 bearing nude mice", "assay": "Toxicity study", "format": "in vivo, BALB/c nude mice", "how_it_was_run": "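Same Calu-3 xenograft nude mice and intravenous dosing every four days, with a PBS control group. Body weight was recorded every four days during the efficacy study. At termination (38 days), heart, liver, spleen, kidney and lung tumor were formalin-fixed and paraffin-embedded. Sections of 5 μm were H&E-stained and examined microscopically by a toxicologist.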"}, "[2]": {"tested_on": "Calu-3", "assay": "Antiproliferative activity, CellTiter-Glo assay", "format": "cell-based, human", "conditions": "read-out: IC50 (72 Hours) Calu-3, 72 h incubation, triplicate", "how_it_was_run": "(§1)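 Cells were plated in 96-well plates and held 24 h at 37 °C in 5% CO2. Media with 10% FBS, 1% penicillin-streptomycin and 1% insulin were RPMI-1640 for BT474, EMEM for Calu-3 and Fibroblast Basal Medium for HLFs. Test compound or liposome was added at 0.001–100 μM for 72 h. Cells were PBS-washed before CellTiter-Glo luminescence. Triplicate runs; IC50 from dose-response plot.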"}, "[3]": {"tested_on": "Calu-3 3D tumor spheroids", "assay": "Antiproliferative activity in multicellular 3D tumor spheroid", "format": "cell-based, human", "conditions": "read-out: 3D tumor spheroid IC50 (72 Hours) Calu-3, hanging drop spheroids, CellTiter-Glo 3D, mean ± SD, n=3", "how_it_was_run": "(§2)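 Hanging-drop spheroids seeded at 500 cells/μL in 40 μL of medium and formed over 24 h at 37 °C, 5% CO2, humidified. Spheroids moved to round-bottom 96-well plates in serum-free medium and treated with test compound at 0.01–100 μM for 72 h at 37 °C. Viability read by CellTiter-Glo 3D luminescence, and IC50 derived from the dose-response.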"}, "[4]": {"tested_on": "MCF-7 spheroids", "assay": "In vitro tumor growth inhibition in 3D tumor spheroids", "format": "cell-based, human", "conditions": "3 μM, 5 days", "how_it_was_run": "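MCF-7 cells (40 μL at 125 cells/μL) grown as hanging-drop spheroids at 37 °C, 5% CO2, humidified, until about 100–200 μm, then moved to round-bottom 96-well plates (day zero). Treated with test compound at 3 μM, with untreated controls. Imaged for five consecutive days under a 4× objective, and volume calculated as 0.5 × length × width².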"}, "[5]": {"tested_on": "BT474 3D tumor spheroids", "assay": "Antiproliferative activity in multicellular 3D tumor spheroid", "format": "cell-based, human", "conditions": "read-out: 3D tumor spheroid IC50 (72 Hours) BT474, hanging drop spheroids, CellTiter-Glo 3D, mean ± SD, n=3", "how_it_was_run": "as §2"}, "[6]": {"tested_on": "MCF-7 3D tumor spheroids", "assay": "Antiproliferative activity in multicellular 3D tumor spheroid", "format": "cell-based, human", "conditions": "read-out: 3D tumor spheroid IC50 (72 Hours) MCF-7, hanging drop spheroids, CellTiter-Glo 3D, mean ± SD, n=3", "how_it_was_run": "as §2"}, "[7]": {"tested_on": "BT474", "assay": "Antiproliferative activity, CellTiter-Glo assay", "format": "cell-based, human", "conditions": "read-out: IC50 (72 Hours) BT474, 72 h incubation, triplicate", "how_it_was_run": "as §1"}, "[8]": {"tested_on": "non-cancerous lung fibroblast cells (HLFs)", "assay": "Antiproliferative activity, CellTiter-Glo assay", "format": "cell-based, human", "conditions": "read-out: IC50 (72 Hours) HLFs, 72 h incubation, triplicate", "how_it_was_run": "as §1"}, "[9]": {"tested_on": "Calu-3", "assay": "Apoptosis study", "format": "cell-based, human", "conditions": "Calu-3, 3 μM, 12 h, annexin V-FITC/PI, n=3", "how_it_was_run": "(§3)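 Cells were seeded at 2×10⁵ cells/mL in flasks and cultured 24 h. At 70% confluence they were exposed to 3 μM test compound in serum-free medium for 12 h. Cells were then trypsinized, washed in ice-cold PBS and resuspended in binding buffer at 2.5×10⁶ cells/mL. Staining with annexin V-FITC plus propidium iodide ran 15 min before flow cytometry.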"}, "[10]": {"tested_on": "BT474", "assay": "Apoptosis study", "format": "cell-based, human", "conditions": "BT474, 3 μM, 12 h, annexin V-FITC/PI, n=3", "how_it_was_run": "as §3"}, "[11]": {"tested_on": "Calu-3 bearing nude mice", "assay": "In vivo antitumor activity", "parameters": "species or system BALB/c nude mice", "conditions": "intravenous, Dox-equivalent dose 6 mg kg−1 every four days, mean ± SD, n=5", "how_it_was_run": "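Male and female BALB/c nude mice (22–35 g) received 1×10⁷ Calu-3 cells in 100 μL culture medium subcutaneously in the right back. At 30–50 mm³ tumors, mice were randomized (n = 5/group). Dosing was intravenous every four days, with PBS as control. Tumor volume was measured every four days. Mice were killed at 38 days and tumors weighed.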"}}, "data": [{"compound": "COc1cccc2c1C(=O)c1c(O)c3c(c(O)c1C2=O)C[C@@](O)(C(=O)CO)C[C@@H]3O[C@H]1C[C@H](N)[C@H](O)[C@H](C)O1", "note": "[Free Dox, Doxorubicin]", "values": [{"measurement": "body weight loss", "setting": "[1]; Dox-equivalent 6 mg kg−1 every four days, 38 days after tumor implantation", "value": "significant weight loss"}, {"measurement": "histopathology of heart tissues", "setting": "[1]; H&E, at 38 days, compared to control group", "value": "some amount of vascular degeneration"}, {"measurement": "histopathology of liver and kidneys", "setting": "[1]; H&E, at 38 days, compared to control group (PBS)", "value": "no apparent inflammatory reaction, structural modification, or pathological abnormalities"}, {"measurement": "histopathology of spleen", "setting": "[1]; H&E, at 38 days, compared with control group", "value": "loss of lymphoid blue matter and deposition of red matter"}, {"measurement": "IC50", "setting": "[2]", "value": "158 ± 75", "unit": "nM"}, {"measurement": "IC50", "setting": "[3]", "value": "745 ± 54", "unit": "nM"}, {"measurement": "inhibition of spheroid growth", "setting": "[4]", "value": "significant inhibition of spheroidal tumor growth"}, {"measurement": "IC50", "setting": "[5]", "value": "845 ± 58", "unit": "nM"}, {"measurement": "IC50", "setting": "[6]", "value": "548 ± 125", "unit": "nM"}, {"measurement": "IC50", "setting": "[7]", "value": "399 ± 79", "unit": "nM"}, {"measurement": "IC50", "setting": "[8]", "value": "170 ± 82", "unit": "nM"}, {"measurement": "total percentage of apoptosis", "setting": "[9]", "value": 16.83, "unit": "%"}, {"measurement": "total percentage of apoptosis", "setting": "[10]", "value": 35.49, "unit": "%"}, {"measurement": "mean tumor size at 38 days after implantation", "setting": "[11]", "value": "68.26 ± 25.89", "unit": "mm^3"}, {"measurement": "mean tumor weight at 38 days after implantation", "setting": "[11]", "value": "162.8 ± 21.98", "unit": "mg"}]}]}
